# According to ChEMBL document CHEMBL1157638, “Fluorescent epigenetic small molecule induces expression of the tumor suppressor ras-association domain family 1A and inhibits human prostate xenograft” (J Med Chem, 2010):
# Tests used:
# Format in all cases: functional
# [1] = test system: CCRF-CEM; experiment: Growth inhibition of human CCRF-CEM cells assessed as cell growth at 100 nM relative to untreated control; settings: read-out: Activity
# [2] = test system: HOP-62; experiment: Growth inhibition of human HOP62 cells assessed as cell growth at 100 nM relative to untreated control; settings: read-out: Activity
# In short: (§1)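 Run externally at the National Cancer Institute as a 59-cell-line panel screen, with concentrations up to 100 μM. Growth was scored relative to control, where negative growth or total cell kill was possible. Data are in the Supporting Information.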
# [3] = test system: NCI-H460; experiment: Growth inhibition of human NCI-H460 cells assessed as cell growth at 100 nM relative to untreated control; settings: read-out: Activity
# [4] = test system: NCI-H522; experiment: Growth inhibition of human NCI-H522 cells assessed as cell growth at 100 nM relative to untreated control; settings: read-out: Activity
# [5] = test system: SF-268; experiment: Growth inhibition of human SF268 cells assessed as cell growth at 100 nM relative to untreated control; settings: read-out: Activity
# [6] = test system: M14; experiment: Growth inhibition of human M14 cells assessed as cell growth at 100 nM relative to untreated control; settings: read-out: Activity
# [7] = test system: SN12C; experiment: Growth inhibition of human SN12C cells assessed as cell growth at 100 nM relative to untreated control; settings: read-out: Activity
# [8] = test system: DU-145; experiment: Growth inhibition of human DU145 cells assessed as cell growth at 100 nM relative to untreated control; settings: read-out: Activity; in short: as §1
# [9] = test system: SR; experiment: Growth inhibition of human SR cells assessed as cell growth at 1 uM relative to untreated control; settings: read-out: Activity
# [10] = test system: A549; experiment: Growth inhibition of human A549 cells assessed as cell growth at 1 uM relative to untreated control; settings: read-out: Activity
# [11] = test system: HCC 2998; experiment: Growth inhibition of human HCC2998 cells assessed as cell growth at 1 uM relative to untreated control; settings: read-out: Activity; in short: as §1
# [12] = test system: HCT-15; experiment: Growth inhibition of human HCT15 cells assessed as cell growth at 1 uM relative to untreated control; settings: read-out: Activity; in short: as §1
# [13] = test system: HCT-15; experiment: Growth inhibition of human HCT15 cells assessed as cell growth at 1 nM relative to untreated control; settings: read-out: Activity; in short: as §1
# [14] = test system: KM12; experiment: Growth inhibition of human KM12 cells assessed as cell growth at 1 nM relative to untreated control; settings: read-out: Activity
# [15] = test system: SNB-75; experiment: Growth inhibition of human SNB75 cells assessed as cell growth at 1 nM relative to untreated control; settings: read-out: Activity
# [16] = test system: M14; experiment: Growth inhibition of human M14 cells assessed as cell growth at 1 nM relative to untreated control; settings: read-out: Activity
# [17] = test system: M14; experiment: Growth inhibition of human M14 cells assessed as cell growth at 1 uM relative to untreated control; settings: read-out: Activity
# [18] = test system: OVCAR-3; experiment: Growth inhibition of human OVCAR-3 cells assessed as cell growth at 1 uM relative to untreated control; settings: read-out: Activity
# [19] = test system: UACC-257; experiment: Growth inhibition of human UACC257 cells assessed as cell growth at 1 nM relative to untreated control; settings: read-out: Activity
# [20] = test system: UACC-62; experiment: Growth inhibition of human UACC62 cells assessed as cell growth at 1 nM relative to untreated control; settings: read-out: Activity
# [21] = test system: OVCAR-4; experiment: Growth inhibition of human OVCAR4 cells assessed as cell growth at 1 nM relative to untreated control; settings: read-out: Activity
# [22] = test system: TK-10; experiment: Growth inhibition of human TK10 cells assessed as cell growth at 1 nM relative to untreated control; settings: read-out: Activity
# [23] = test system: PC-3; experiment: Growth inhibition of human PC3 cells assessed as cell growth at 1 nM relative to untreated control; settings: read-out: Activity
# [24] = test system: COLO 205; experiment: Growth inhibition of human COLO205 cells assessed as cell growth at 10 nM relative to untreated control; settings: read-out: Activity
# [25] = test system: DU-145; experiment: Growth inhibition of human DU145 cells assessed as cell growth at 1 uM relative to untreated control; settings: read-out: Activity; in short: as §1
# [26] = test system: NCI-H460; experiment: Growth inhibition of human NCI-H460 cells assessed as cell growth at 10 uM relative to untreated control; settings: read-out: Activity
# [27] = test system: LOX IMVI; experiment: Growth inhibition of human LOXIMVI cells assessed as cell growth at 10 uM relative to untreated control; settings: read-out: Activity
# [28] = test system: Malme-3M; experiment: Growth inhibition of human MALME-3M cells assessed as cell growth at 10 uM relative to untreated control; settings: read-out: Activity
# [29] = test system: M14; experiment: Growth inhibition of human M14 cells assessed as cell growth at 10 uM relative to untreated control; settings: read-out: Activity
# [30] = test system: A498; experiment: Growth inhibition of human A498 cells assessed as cell growth at 10 uM relative to untreated control; settings: read-out: Activity
# [31] = test system: CAKI-1; experiment: Growth inhibition of human Caki1 cells assessed as cell growth at 10 uM relative to untreated control; settings: read-out: Activity; in short: as §1
# [32] = test system: RXF 393; experiment: Growth inhibition of human RXF393 cells assessed as cell growth at 10 uM relative to untreated control; settings: read-out: Activity
# [33] = test system: MOLT-4; experiment: Growth inhibition of human MOLT4 cells
# [34] = test system: HCT-116; experiment: Growth inhibition of human HCT116 cells; in short: as §1
# [35] = test system: HCT-15; experiment: Growth inhibition of human HCT15 cells; in short: as §1
# [36] = test system: HT-29; experiment: Growth inhibition of human HT-29 cells
# [37] = test system: MDA-MB-435; experiment: Growth inhibition of human MDA-MB-435 cells; settings: read-out: LC50 (the source's name)
# [38] = test system: SK-MEL-5; experiment: Growth inhibition of human SK-MEL-5 cells
# [39] = test system: OVCAR-5; experiment: Growth inhibition of human OVCAR5 cells
# [40] = test system: A498; experiment: Growth inhibition of human A498 cells
# [41] = test system: CCRF-CEM; experiment: Growth inhibition of human CCRF-CEM cells assessed as cell growth at 1 nM relative to untreated control; settings: read-out: Activity
# [42] = test system: HOP-92; experiment: Growth inhibition of human HOP92 cells assessed as cell growth at 1 nM relative to untreated control; settings: read-out: Activity; in short: as §1
# [43] = test system: CAKI-1; experiment: Growth inhibition of human Caki1 cells; in short: as §1
# [44] = Growth inhibition of human Hs 578T cells
# [45] = test system: SF-539; experiment: Growth inhibition of human SF539 cells assessed as cell growth at 10 nM relative to untreated control; settings: read-out: Activity
# [46] = test system: U-251; experiment: Growth inhibition of human U251 cells assessed as cell growth at 10 nM relative to untreated control; settings: read-out: Activity
# [47] = test system: NCI/ADR-RES; experiment: Growth inhibition of human NCI/ADR-RES cells assessed as cell growth at 10 nM relative to untreated control; settings: read-out: Activity
# [48] = test system: ACHN; experiment: Growth inhibition of human ACHN cells assessed as cell growth at 10 nM relative to untreated control; settings: read-out: Activity
# [49] = read-out: LC50 (the source's name)
smiles,measurement,setting,value
COc1ccc2c(c1)[nH]c1c(C)c(OS(=O)(=O)c3cccc4c(N(C)C)cccc34)ccc12,growth at 0.1 µM,[1],91%
same,growth at 0.1 µM,[2],106%
same,growth at 0.1 µM,[3],98%
same,growth at 0.1 µM,[4],100%
same,growth at 0.1 µM,[5],96%
same,growth at 0.1 µM,[6],100%
same,growth at 0.1 µM,[7],97%
same,growth at 0.1 µM,[8],103%
same,growth at 1 µM,[9],13%
same,growth at 1 µM,[10],31%
same,growth at 1 µM,[11],52%
same,growth at 1 µM,[12],25%
same,growth at 0.001 µM,[13],98%
same,growth at 0.001 µM,[14],110%
same,growth at 0.001 µM,[15],107%
same,growth at 0.001 µM,[16],102%
same,growth at 1 µM,[17],29%
same,growth at 1 µM,[18],-35%
same,growth at 0.001 µM,[19],100%
same,growth at 0.001 µM,[20],89%
same,growth at 0.001 µM,[21],94%
same,growth at 0.001 µM,[22],97%
same,growth at 0.001 µM,[23],101%
same,growth at 0.01 µM,[24],94%
same,growth at 1 µM,[25],7%
same,growth at 10 µM,[26],-3%
same,growth at 10 µM,[27],14%
same,growth at 10 µM,[28],12%
same,growth at 10 µM,[29],17%
same,growth at 10 µM,[30],-4%
same,growth at 10 µM,[31],26%
same,growth at 10 µM,[32],-32%
same,GI50,[33],4.19 µM
same,TGI,[33],> 100 µM
same,CC50,[33]; [49],> 100 µM
same,GI50,[34],4.38 µM
same,TGI,[34],> 100 µM
same,CC50,[34]; [49],> 100 µM
same,GI50,[35],4.35 µM
same,TGI,[35],> 100 µM
same,CC50,[35]; [49],> 100 µM
same,GI50,[36],3.71 µM
same,TGI,[36],> 100 µM
same,CC50,[36]; [49],> 100 µM
same,CC50,[37],> 100 µM
same,GI50,[38],2.73 µM
same,TGI,[38],9.34 µM
same,CC50,[38]; [49],> 100 µM
same,GI50,[39],56.1 µM
same,TGI,[39],> 100 µM
same,CC50,[39]; [49],> 100 µM
same,GI50,[40],22.4 µM
same,TGI,[40],60.2 µM
same,CC50,[40]; [49],> 100 µM
same,growth at 0.001 µM,[41],99%
same,growth at 0.001 µM,[42],101%
same,GI50,[43],27.5 µM
same,TGI,[43],> 100 µM
same,CC50,[43]; [49],> 100 µM
same,GI50,[44],36.3 µM
same,TGI,[44],93.7 µM
same,CC50,[44]; [49],> 100 µM
same,growth at 0.01 µM,[45],95%
same,growth at 0.01 µM,[46],98%
same,growth at 0.01 µM,[47],111%
same,growth at 0.01 µM,[48],102%
